Read-outs that look alike come from different tables or passages of the source.

The format of data set [1] is in vivo. As to conditions: human, plasma, sc. In a few lines:
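Type 1 diabetic subjects dosed sc once daily for 4 weeks, from 0.6 mg/day rising 0.6 mg weekly to 0.6, 1.2 or 1.8 mg. Plasma taken pre-dose and 2–60 h after the final steady-state dose; sandwich ELISA with N- and C-terminal monoclonals, LLOQ 30 pmol/L. Non-compartmental: trapezoidal AUC, observed Cmax/tmax, CL/F = dose/AUC0–24 h, Vz/F = (CL/F)/λz.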

The conditions of data set [2]: cited from earlier work.

For `CCCCCCCCCCCCCCCC(=O)N[C@@H](CCC(=O)NCCCC[C@H](NC(=O)[C@H](C)NC(=O)[C@H](C)NC(=O)[C@H](CCC(N)=O)NC(=O)CNC(=O)[C@H](CCC(=O)O)NC(=O)[C@H](CC(C)C)NC(=O)[C@H](Cc1ccc(O)cc1)NC(=O)[C@H](CO)NC(=O)[C@H](CO)NC(=O)[C@@H](NC(=O)[C@H](CC(=O)O)NC(=O)[C@H](CO)NC(=O)[C@@H](NC(=O)[C@H](Cc1ccccc1)NC(=O)[C@@H](NC(=O)CNC(=O)[C@H](CCC(=O)O)NC(=O)[C@H](C)NC(=O)[C@@H](N)Cc1cnc[nH]1)[C@@H](C)O)[C@@H](C)O)C(C)C)C(=O)N[C@@H](CCC(=O)O)C(=O)N[C@@H](Cc1ccccc1)C(=O)N[C@H](C(=O)N[C@@H](C)C(=O)N[C@@H](Cc1c[nH]c2ccccc12)C(=O)N[C@@H](CC(C)C)C(=O)N[C@H](C(=O)N[C@@H](CCCNC(=N)N)C(=O)NCC(=O)N[C@@H](CCCNC(=N)N)C(=O)NCC(=O)O)C(C)C)[C@@H](C)CC)C(=O)O` [Liraglutide, liraglutide], the Vd/F (commonly the volume of distribution divided by bioavailability) in data set [1] came out at 27.4 L; in data set [1] (0.6 mg), 27 L; in data set [1] (1.2 mg), 26 L; in data set [1] (1.8 mg), 29.3 L. The “V z/F” value in data set [2] (healthy volunteers and subjects with T2D, previous studies) was 11 to 17 L. The CL/F (in general, clearance divided by bioavailability, as obtained after extravascular dosing) in data set [2] (studies with healthy volunteers and subjects with T2D) is given as 1.2 L/h.
